Test [1] in a line: Uptake of 2-DOG (2-deoxyglucose) into L6 myocytes in the presence of half-maximal concentration of insulin at 100 uM. Format: functional, Rattus norvegicus. The essentials:
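L6 myotubes are exposed to compound at 100 µM with 10 nM insulin, a dose eliciting about 50% of maximal uptake. The initial rate of 2-[3H]deoxyglucose uptake is measured, with L-[14C]glucose marking extracellular space, and normalized to recovered lysate protein. Net insulin-dependent transport with inhibitor is expressed as a percent of that without inhibitor.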

Test [2] has as its target T1, Tyrosine-protein phosphatase non-receptor type 11 (Homo sapiens) (UniProt Q06124).
T1 sequence (whole entry): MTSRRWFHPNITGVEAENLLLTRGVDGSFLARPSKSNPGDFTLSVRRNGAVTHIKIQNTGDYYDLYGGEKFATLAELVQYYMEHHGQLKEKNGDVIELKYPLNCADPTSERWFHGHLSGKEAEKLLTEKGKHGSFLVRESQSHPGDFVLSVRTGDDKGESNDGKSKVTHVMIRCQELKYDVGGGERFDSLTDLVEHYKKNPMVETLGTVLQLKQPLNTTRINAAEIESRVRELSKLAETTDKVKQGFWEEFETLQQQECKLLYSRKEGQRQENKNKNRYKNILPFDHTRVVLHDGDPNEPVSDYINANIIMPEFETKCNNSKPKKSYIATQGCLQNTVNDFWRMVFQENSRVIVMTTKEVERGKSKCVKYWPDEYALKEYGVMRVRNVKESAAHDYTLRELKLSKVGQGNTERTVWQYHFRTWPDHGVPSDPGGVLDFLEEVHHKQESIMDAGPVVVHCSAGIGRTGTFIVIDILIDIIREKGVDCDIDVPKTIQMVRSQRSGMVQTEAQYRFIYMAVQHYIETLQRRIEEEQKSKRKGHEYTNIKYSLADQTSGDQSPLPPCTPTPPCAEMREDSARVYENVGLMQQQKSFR
Nature of the test: Inhibition of recombinant human phosphatase (SHP-2) at a concentration of 100 uM. The essentials: (§1)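 Purified recombinant human enzyme constructs; PTP1B is a C-terminally truncated soluble form, tested alongside LAR and SHP-2. Activity is read as the initial rate of p-nitrophenyl phosphate (pNPP) hydrolysis and reported as percent inhibition. PTP1B is tested at 100, 10 and 1 µM, or 10 and 1 µM in the salicylate series; LAR and SHP-2 at 100 µM.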

Test [3] has as its target T2, Tyrosine-protein phosphatase non-receptor type 1 (Homo sapiens) (UniProt P18031).
T2 sequence (whole entry): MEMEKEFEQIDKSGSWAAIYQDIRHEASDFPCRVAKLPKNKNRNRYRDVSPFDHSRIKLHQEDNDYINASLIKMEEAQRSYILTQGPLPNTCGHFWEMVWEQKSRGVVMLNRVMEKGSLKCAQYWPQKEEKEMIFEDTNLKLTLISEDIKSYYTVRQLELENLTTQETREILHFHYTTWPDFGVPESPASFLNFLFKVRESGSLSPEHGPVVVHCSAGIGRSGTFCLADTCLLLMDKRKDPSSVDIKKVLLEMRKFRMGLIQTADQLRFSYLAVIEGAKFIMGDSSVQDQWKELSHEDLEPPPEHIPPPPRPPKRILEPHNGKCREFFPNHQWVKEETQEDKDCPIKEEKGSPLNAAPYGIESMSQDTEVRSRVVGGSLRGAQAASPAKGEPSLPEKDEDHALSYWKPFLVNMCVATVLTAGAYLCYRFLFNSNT
The test can be described thus: Inhibitory activity against human protein tyrosine phosphatase 1B (PTP1B) at a concentration of 1 uM. An outline of the steps:
as §1

The target in test [4] is T2, Tyrosine-protein phosphatase non-receptor type 1 (Homo sapiens). The test can be described thus: Inhibitory activity against human protein tyrosine phosphatase 1B (PTP1B) at a concentration of 10 uM. An outline of the steps: as §1
Test [5] deals with Receptor-type tyrosine-protein phosphatase F (Homo sapiens) (UniProt P10586). The test can be described thus: Inhibitory activity against phosphatase (LAR) at a concentration of 100 uM. An outline of the steps:
as §1

Data on 13 molecules can be found in ChEMBL document CHEMBL1136635, “Modification of the N-terminus of peptidomimetic protein tyrosine phosphatase 1B (PTP1B) inhibitors: identification of analogues with cellular activity” (Bioorg Med Chem Lett, 2003).

Chain of Receptor-type tyrosine-protein phosphatase F (Homo sapiens) (P10586 whole entry): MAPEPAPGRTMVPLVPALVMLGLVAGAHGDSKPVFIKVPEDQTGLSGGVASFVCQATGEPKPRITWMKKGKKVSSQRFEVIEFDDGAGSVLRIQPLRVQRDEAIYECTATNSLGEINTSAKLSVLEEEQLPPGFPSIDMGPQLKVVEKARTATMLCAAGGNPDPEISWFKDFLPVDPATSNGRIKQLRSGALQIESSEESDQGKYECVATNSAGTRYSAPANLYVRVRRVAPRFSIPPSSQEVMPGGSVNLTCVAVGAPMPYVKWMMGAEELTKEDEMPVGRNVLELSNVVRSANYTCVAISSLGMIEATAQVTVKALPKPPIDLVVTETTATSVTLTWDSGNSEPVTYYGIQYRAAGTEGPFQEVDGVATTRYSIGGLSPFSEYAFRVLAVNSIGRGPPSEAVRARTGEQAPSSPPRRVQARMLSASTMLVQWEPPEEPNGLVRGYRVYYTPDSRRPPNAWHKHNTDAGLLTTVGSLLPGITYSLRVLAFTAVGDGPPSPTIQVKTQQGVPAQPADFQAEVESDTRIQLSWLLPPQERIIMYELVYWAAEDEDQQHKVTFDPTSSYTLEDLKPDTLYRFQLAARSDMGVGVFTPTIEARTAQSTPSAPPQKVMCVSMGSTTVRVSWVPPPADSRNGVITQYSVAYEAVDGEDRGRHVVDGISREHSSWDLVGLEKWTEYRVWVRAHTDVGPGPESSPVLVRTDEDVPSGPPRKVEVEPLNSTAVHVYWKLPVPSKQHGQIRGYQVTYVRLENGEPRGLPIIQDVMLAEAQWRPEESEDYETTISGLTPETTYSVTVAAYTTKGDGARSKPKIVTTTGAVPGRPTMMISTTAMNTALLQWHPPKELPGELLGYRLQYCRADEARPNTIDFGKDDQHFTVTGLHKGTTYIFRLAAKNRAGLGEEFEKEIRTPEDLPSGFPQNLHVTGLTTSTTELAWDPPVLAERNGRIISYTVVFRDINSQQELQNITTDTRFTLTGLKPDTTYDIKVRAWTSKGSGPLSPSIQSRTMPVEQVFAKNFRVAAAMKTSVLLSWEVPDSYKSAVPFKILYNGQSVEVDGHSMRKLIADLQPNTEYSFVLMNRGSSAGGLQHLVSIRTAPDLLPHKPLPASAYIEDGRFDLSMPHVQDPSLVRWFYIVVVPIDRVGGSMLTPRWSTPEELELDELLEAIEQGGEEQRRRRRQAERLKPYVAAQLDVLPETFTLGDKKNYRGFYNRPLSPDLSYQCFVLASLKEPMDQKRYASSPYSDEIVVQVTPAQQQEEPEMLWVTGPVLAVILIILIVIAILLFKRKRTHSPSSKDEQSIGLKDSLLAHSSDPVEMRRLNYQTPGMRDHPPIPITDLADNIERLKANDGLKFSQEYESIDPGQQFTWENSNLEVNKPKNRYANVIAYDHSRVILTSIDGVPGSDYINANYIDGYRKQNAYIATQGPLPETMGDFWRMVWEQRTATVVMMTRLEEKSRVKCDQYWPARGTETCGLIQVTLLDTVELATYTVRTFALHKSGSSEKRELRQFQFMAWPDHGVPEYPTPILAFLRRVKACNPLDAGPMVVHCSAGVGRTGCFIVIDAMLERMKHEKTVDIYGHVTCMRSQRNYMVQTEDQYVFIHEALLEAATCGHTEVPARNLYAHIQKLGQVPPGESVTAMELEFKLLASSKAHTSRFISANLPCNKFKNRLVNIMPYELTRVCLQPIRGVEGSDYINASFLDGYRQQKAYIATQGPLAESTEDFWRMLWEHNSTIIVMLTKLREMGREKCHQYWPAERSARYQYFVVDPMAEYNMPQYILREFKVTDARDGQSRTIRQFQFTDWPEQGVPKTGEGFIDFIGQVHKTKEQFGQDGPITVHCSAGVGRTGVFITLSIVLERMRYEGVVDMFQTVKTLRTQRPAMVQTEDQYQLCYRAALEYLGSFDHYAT

Usually inhibition stands for the relative decrease from the control value, in per cent. As to `CCCCCNC(=O)[C@H](Cc1ccc(OCC(=O)O)c(C(=O)O)c1)NC(=O)[C@H](Cc1ccccc1)N1CCCC1=O`, the “Control Uptake” value in test [1] was found to be 95%. Also, the inhibition came out at 5% in test [2], 24% in test [3], 71% in test [4] and 0% in test [5].
The matching figures for `CCCCCNC(=O)[C@H](Cc1ccc(OCC(=O)O)c(C(=O)O)c1)NC(=O)[C@H](Cc1ccc(O)cc1)NC(=O)OC(C)(C)C`: 115%, 5%, 32%, 81% and 0%.
On the same counts, the results for `CCCCCNC(=O)[C@H](Cc1ccc(OCC(=O)O)c(C(=O)O)c1)NC(=O)[C@H](C)NC(=O)OC(C)(C)C` are 76%, 5%, 8%, 43% and 4%.
For `CCCCCNC(=O)[C@H](Cc1ccc(OCC(=O)O)c(C(=O)O)c1)NC(=O)[C@H](COCOC)NC(=O)OC(C)(C)C`, in test [1], the “Control Uptake” value amounted to 70%. Also, the inhibition amounted to 16% in test [3], 51% in test [4] and 2% in test [5].
Turning to `CCCCCNC(=O)[C@H](Cc1ccc(OCC(=O)O)c(C(=O)O)c1)NC(=O)[C@H](Cc1ccccc1)NC(=O)CCNS(C)(=O)=O`, the “Control Uptake” value in test [1] is recorded as 81%. For the same molecule, the inhibition in test [2] is 25%; in test [3], 15%; in test [4], 73%; in test [5] it was 10%.
For the molecule `CCCCCNC(=O)[C@H](Cc1ccc(OCC(=O)O)c(C(=O)O)c1)NC(=O)[C@H](Cc1ccccc1)NC(=O)Cc1c[nH]c2ccccc12`, the “Control Uptake” value in test [1] is listed as 73%. For the same molecule, the inhibition was determined as 38% in test [2], 47% in test [3], 88% in test [4] and 0% in test [5].
The matching figures for `CCCCCNC(=O)[C@H](Cc1ccc(OCC(=O)O)c(C(=O)O)c1)NC(=O)[C@H](Cc1ccccc1)NC(=O)CCCO`: 108%, 27%, 23%, 78% and 0%.
On the same counts, the results for `CCCCCNC(=O)[C@H](Cc1ccc(OCC(=O)O)c(C(=O)O)c1)NC(=O)[C@H](Cc1ccccc1)NC(=O)Cc1cccc(O)c1` are 108%, 32%, 43%, 86% and 6%.
The matching figures for `CCCCCNC(=O)[C@H](Cc1ccc(OCC(=O)O)c(C(=O)O)c1)NC(=O)[C@H](Cc1ccccc1)NC(=O)Cc1ccc(O)cc1`: 96%, 34%, 46%, 88% and 7%.
On to `CCCCCNC(=O)[C@H](Cc1ccc(OCC(=O)O)c(C(=O)O)c1)NC(=O)[C@H](Cc1ccccc1)NC(C)=O`, for which the “Control Uptake” value in test [1] is given as 95%. Further, the inhibition in test [2] came to 13%; in test [3], 28%; in test [4], 77%; in test [5], 0%.
On the same counts, the results for `CCCCCNC(=O)[C@H](Cc1ccc(OCC(=O)O)c(C(=O)O)c1)NC(=O)[C@H](CCOCOC)NC(=O)OC(C)(C)C` are 113%, 6%, 6%, 42% and 0%.
On the same counts, the results for `CCCCCNC(=O)[C@H](Cc1ccc(OCC(=O)O)c(C(=O)O)c1)NC(=O)[C@H](CCO)NC(=O)OC(C)(C)C` are 74%, 8%, 11%, 45% and 0%.
Regarding `CCCCCNC(=O)[C@H](Cc1ccc(OCC(=O)O)c(C(=O)O)c1)NC(=O)[C@H](Cc1ccccc1)NC(=O)OC(C)(C)C`, the “Control Uptake” value in test [1] is given as 108%. The molecule further registered an inhibition in test [5] of 0%.
